Converted amounts (≈) assume the structure as drawn.
Legend:
Staphylococcus aureus [1] = assay: Antibacterial activity against fluoroquinolone-resistant Staphylococcus aureus 1199B overexpressing NorA after 24 hrs by two fold microdilution method; type: functional
[2] = molecular target: T1, Quinolone resistance protein NorA (Staphylococcus aureus) (UniProt P0A0J7); assay: Inhibition of NorA in fluoroquinolone-resistant Staphylococcus aureus 1199B assessed as minimum modulatory concentration require to potentiate 4 ug/ml ciprofloxacin-induced antibacterial activity
T1 sequence (whole entry): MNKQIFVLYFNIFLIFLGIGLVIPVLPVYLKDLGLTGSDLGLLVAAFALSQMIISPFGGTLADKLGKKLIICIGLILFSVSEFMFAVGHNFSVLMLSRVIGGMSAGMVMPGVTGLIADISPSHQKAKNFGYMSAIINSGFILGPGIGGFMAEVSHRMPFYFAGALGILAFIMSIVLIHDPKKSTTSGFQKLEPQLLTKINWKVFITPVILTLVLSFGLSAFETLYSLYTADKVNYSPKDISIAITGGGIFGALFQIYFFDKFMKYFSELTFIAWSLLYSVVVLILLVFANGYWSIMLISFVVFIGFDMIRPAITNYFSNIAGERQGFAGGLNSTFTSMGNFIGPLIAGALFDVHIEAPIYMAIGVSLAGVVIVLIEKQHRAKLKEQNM

[3] = molecular target: T1, Quinolone resistance protein NorA (Staphylococcus aureus); assay: Inhibition of NorA in fluoroquinolone-resistant Staphylococcus aureus 1199B assessed as minimum modulatory concentration require to potentiate 2 ug/ml ciprofloxacin-induced antibacterial activity
[4] = Cytotoxicity against human KB cells assessed as growth inhibition at 10 uM after 72 hrs by MTS assay relative to control; type: cell-based; details: read-out: GI
How it was run: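 KB cells were grown in D-MEM with 10% FCS at 37°C under 5% CO2. Compounds in DMSO (1% final) were added 24 h after plating, and cells were exposed for 72 h. MTS was then added for 3 h and absorbance read at 490 nm. Inhibition = (1 − OD treated/OD DMSO control) × 100, in triplicate. Docetaxel 0.15 nM served as positive control.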

[5] = molecular target: T1, Quinolone resistance protein NorA (Staphylococcus aureus); assay: Inhibition of NorA in fluoroquinolone-resistant Staphylococcus aureus 1199B assessed as minimum modulatory concentration require to potentiate 16 ug/ml norfloxacin-induced antibacterial activity
Staphylococcus aureus [6] = assay: Antibacterial activity against methicillin-susceptible […] Staphylococcus aureus ATCC 25923 after 24 hrs by two fold microdilution method; type: functional; details: ATCC 25923, 24 h
How it was run: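 Broth microdilution in Mueller-Hinton broth, about 10^6 CFU/mL per well, inoculum from an 18 h culture at 37°C. Compounds were dissolved in DMSO and tested in twofold serial dilutions, top 128 mg/L, or the highest fully soluble level (at least 16 mg/L). MIC is the lowest concentration giving complete growth inhibition after 24 h at 37°C, read at 620 nm and visually, in duplicate.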

[7] = Cytotoxicity against human KB cells assessed as growth inhibition at 10^-6 M after 72 hrs by MTS assay relative to control; type: cell-based; details: read-out: GI
[8] = molecular target: T1, Quinolone resistance protein NorA (Staphylococcus aureus); assay: Inhibition of NorA in fluoroquinolone-resistant Staphylococcus aureus 1199B assessed as minimum modulatory concentration require to potentiate 2 ug/ml ciprofloxacin-induced antibacterial activity at MMC relative to control
[9] = molecular target: T1, Quinolone resistance protein NorA (Staphylococcus aureus); assay: Inhibition of NorA in fluoroquinolone-resistant Staphylococcus aureus 1199B assessed as increase in ethidium bromide uptake at 20 ug/ml after 20 mins by fluorimetry relative to control
How it was run: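 Mid-log cells (overnight culture diluted 20-fold, 3.5 h, 37°C, 130 rpm) resuspended in Mueller-Hinton broth containing 10 mg/L EtBr, 37°C; compound added at 10 min (final 20 mg/L), fluorescence (ex 530/em 600 nm) followed 20 more min; rise over pre-addition baseline; reserpine 5 and 20 µg/mL positive, 1.6% DMSO negative; two or three experiments.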

[10] = molecular target: ATP-dependent translocase ABCB1 (Homo sapiens, UniProt P08183); assay: Inhibition of MDR1 in human NCI-ADR-RES cells assessed as increase in rhodamine-123 uptake at 1 to 100 uM after 1 hr by fluorescence assay; type: cell-based
How it was run: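 NCI/ADR-RES cells (P-gp overexpressing) were seeded at 60,000/well in RPMI. After 24 h they were washed with PBS and given compound (100, 10, 1 µM) plus 12.5 µM rhodamine 123 in FCS-free medium for 1 h at 37°C, 5% CO2. Cells were then washed, lysed in 20 mM Tris pH 7.7 with 0.2% SDS, and fluorescence read at 507/528 nm.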

Staphylococcus aureus [11] = assay: microbe, parasite or virus in culture; details: 1199B, 24 h

Cc1cc(B(O)O)cnc1OCc1ccccc1
MIC (Staphylococcus aureus [1]): > 128 µg/mL
MMC [2]: 4 µg/mL
MMC [3]: 65.8 µM
inhibition at 72 h, 10 µM [4]: 15%
MMC [5]: 8 µg/mL

OB(O)c1ccc(Oc2ccccc2)nc1
MIC (Staphylococcus aureus [6]): > 128 µg/mL
MIC (Staphylococcus aureus [1]): > 128 µg/mL
MMC [2]: 2 µg/mL
MMC [3]: 298 µM
inhibition at 72 h, 10 µM [4]: 14%
MMC [5]: 128 µg/mL

OB(O)c1ccc(OCc2ccc(Cl)cc2)nc1
MIC (Staphylococcus aureus [6]): ≥ 128 µg/mL
MIC (Staphylococcus aureus [1]): 128 µg/mL (≈ 486 µM)
MMC [2]: 1 µg/mL
MMC [3]: 121 µM
inhibition at 72 h, 10 µM [4]: 33%
MMC [5]: 16 µg/mL

CCCCOc1ccc(B(O)O)cn1
MIC (Staphylococcus aureus [6]): > 128 µg/mL
MIC (Staphylococcus aureus [1]): > 128 µg/mL
MMC [2]: 2 µg/mL
MMC [3]: 328 µM
inhibition at 72 h, 10 µM [4]: 1%
MMC [5]: 64 µg/mL

CCCCCCCCCCCCOc1ccc(B(O)O)cn1
MIC (Staphylococcus aureus [6]): > 16 µg/mL
MIC (Staphylococcus aureus [1]): > 16 µg/mL
MMC [2]: > 16 µg/mL
MMC [3]: > 16 µg/mL
inhibition at 72 h, 10 µM [4]: 13%

COC(=O)[C@H]1[C@H]2C[C@@H]3c4[nH]c5cc(OC)ccc5c4CCN3C[C@H]2C[C@@H](OC(=O)c2cc(OC)c(OC)c(OC)c2)[C@@H]1OC
MMC [3]: 6.57 µM

OB(O)c1ccc(OCCCCCc2ccccc2)nc1
MIC (Staphylococcus aureus [1]): 16 µg/mL (≈ 56.1 µM)
MMC [2]: 2 µg/mL
MMC [3]: 14 µM
inhibition at 72 h, 10 µM [4]: 60%
inhibition at 72 h, 1 µM [7]: 6%

CCCCCCOc1ccc(B(O)O)cn1
MIC (Staphylococcus aureus [1]): > 128 µg/mL
MMC [2]: 2 µg/mL
MMC [3]: 71.7 µM
inhibition at 72 h, 10 µM [4]: 46%
MMC [5]: 16 µg/mL

OB(O)c1ccc(NCc2ccccc2)nc1
MIC (Staphylococcus aureus [6]): > 128 µg/mL
MIC (Staphylococcus aureus [1]): > 128 µg/mL
MMC [2]: 32 µg/mL
MMC [3]: 561 µM
inhibition at 72 h, 10 µM [4]: 0%

OB(O)c1cncc(OCc2ccccc2)c1
MIC (Staphylococcus aureus [6]): > 128 µg/mL
MIC (Staphylococcus aureus [1]): > 128 µg/mL
MMC [2]: 8 µg/mL
MMC [3]: > 128 µg/mL
inhibition at 72 h, 10 µM [4]: 0%

CCCCCOc1ccc(B(O)O)cn1
MIC (Staphylococcus aureus [6]): > 128 µg/mL
MIC (Staphylococcus aureus [1]): > 128 µg/mL
MMC [2]: 2 µg/mL
MMC [3]: 306 µM
inhibition at 72 h, 10 µM [4]: 16%
MMC [5]: 64 µg/mL

OB(O)c1ccc(OCc2ccc3c(c2)OCO3)nc1
MIC (Staphylococcus aureus [6]): > 128 µg/mL
MIC (Staphylococcus aureus [1]): > 128 µg/mL
MMC [2]: 64 µg/mL
inhibition at 72 h, 10 µM [4]: 0%

OB(O)c1ccc(OCCCc2ccccc2)nc1
MIC (Staphylococcus aureus [6]): > 128 µg/mL
MIC (Staphylococcus aureus [1]): > 128 µg/mL
MMC [2]: 0.5 µg/mL
MMC [3]: 15.6 µM
fold change (FC) [8]: 4
inhibition at 72 h, 10 µM [4]: 83%
inhibition at 72 h, 1 µM [7]: 9%
MMC [5]: 8 µg/mL
inhibition [9]: 43%
inhibition (INH) [10]: Not Active

CC1(C)S[C@@H]2[C@H](NC(=O)[C@H](N)c3ccccc3)C(=O)N2[C@H]1C(=O)O [AMPICILLIN]
MIC (Staphylococcus aureus [6]): 0.25 µg/mL (≈ 0.715 µM)

OB(O)c1ccc(OCCCCCCc2ccccc2)nc1
MIC (Staphylococcus aureus [6]): > 16 µg/mL
MIC (Staphylococcus aureus [1]): > 16 µg/mL
MMC [2]: 0.5 µg/mL
MMC [3]: 13.4 µM
inhibition at 72 h, 10 µM [4]: 46%

CCn1cc(C(=O)O)c(=O)c2cc(F)c(N3CCNCC3)cc21 [NORFLOXACIN]
MIC (Staphylococcus aureus [1]): 64 µg/mL (≈ 200 µM)

OB(O)c1ccc(OCCc2ccccc2)nc1
MIC (Staphylococcus aureus [6]): > 128 µg/mL
MIC (Staphylococcus aureus [1]): > 128 µg/mL
MMC [2]: 1 µg/mL
MMC [3]: 65.8 µM
inhibition at 72 h, 10 µM [4]: 28%
MMC [5]: 16 µg/mL

OB(O)c1ccc(Oc2ccc(Cl)cc2Cl)nc1
MIC (Staphylococcus aureus [1]): 128 µg/mL (≈ 451 µM)
MMC [2]: 1 µg/mL
MMC [3]: 56.4 µM
inhibition at 72 h, 10 µM [4]: 1%
MMC [5]: 32 µg/mL

CCCCCCCOc1ccc(B(O)O)cn1
MIC (Staphylococcus aureus [6]): > 16 µg/mL
MIC (Staphylococcus aureus [1]): > 16 µg/mL
MMC [2]: 0.5 µg/mL
MMC [3]: 33.7 µM
inhibition at 72 h, 10 µM [4]: 73%
MMC [5]: 8 µg/mL

COc1cc(COc2ccc(B(O)O)cn2)cc(OC)c1OC
MIC (Staphylococcus aureus [6]): > 128 µg/mL
MIC (Staphylococcus aureus [1]): > 128 µg/mL
MMC [2]: 8 µg/mL
inhibition at 72 h, 10 µM [4]: 3%

O=C(O)c1cn(C2CC2)c2cc(N3CCNCC3)c(F)cc2c1=O [CIPROFLOXACIN]
MIC (Staphylococcus aureus [1]): 8 µg/mL (≈ 24.1 µM)
MIC (Staphylococcus aureus [11]): 0.5 µg/mL (≈ 1.51 µM)

OB(O)c1ccc(OCc2ccccc2)nc1
MIC (Staphylococcus aureus [6]): > 128 µg/mL
MIC (Staphylococcus aureus [1]): > 128 µg/mL
MMC [2]: 1 µg/mL
MMC [3]: 69.8 µM
fold change (FC) [8]: 4
MMC [5]: 32 µg/mL

OB(O)c1ccc(OCc2ccc(F)cc2)nc1
MIC (Staphylococcus aureus [6]): > 128 µg/mL
MIC (Staphylococcus aureus [1]): > 128 µg/mL
MMC [2]: 2 µg/mL
MMC [3]: 130 µM
inhibition at 72 h, 10 µM [4]: 8%
MMC [5]: 64 µg/mL

OB(O)c1ccc(OCCCCc2ccccc2)nc1
MIC (Staphylococcus aureus [6]): 64 µg/mL (≈ 236 µM)
MIC (Staphylococcus aureus [1]): 32 µg/mL (≈ 118 µM)
MMC [2]: 0.25 µg/mL
MMC [3]: 14.8 µM
fold change (FC) [8]: 4
inhibition at 72 h, 10 µM [4]: 13%
MMC [5]: 8 µg/mL
inhibition [9]: 42%
inhibition (INH) [10]: Not Active

CCCOc1ccc(B(O)O)cn1
MIC (Staphylococcus aureus [6]): > 128 µg/mL
MIC (Staphylococcus aureus [1]): > 128 µg/mL
MMC [2]: 4 µg/mL
MMC [3]: > 128 µg/mL
inhibition at 72 h, 10 µM [4]: 0%
MMC [5]: > 128 µg/mL

OB(O)c1ccc(OCCCCCCCc2ccccc2)nc1
MIC (Staphylococcus aureus [6]): > 16 µg/mL
MIC (Staphylococcus aureus [1]): > 16 µg/mL
MMC [2]: 0.5 µg/mL
MMC [3]: 12.8 µM
inhibition at 72 h, 10 µM [4]: 62%

OB(O)c1ccc(SCc2ccccc2)nc1
MIC (Staphylococcus aureus [6]): 64 µg/mL (≈ 261 µM)
MIC (Staphylococcus aureus [1]): 64 µg/mL (≈ 261 µM)
MMC [2]: 0.5 µg/mL
MMC [3]: 65.3 µM
inhibition at 72 h, 10 µM [4]: 8%
MMC [5]: 16 µg/mL

OB(O)c1ccc(OCc2ccc(Cl)c(Cl)c2)nc1
MIC (Staphylococcus aureus [1]): 16 µg/mL (≈ 53.7 µM)
MMC [2]: 0.125 µg/mL
MMC [3]: 3.35 µM
inhibition at 72 h, 10 µM [4]: 44%
inhibition at 72 h, 1 µM [7]: 0%

Source: ChEMBL document CHEMBL3414455, “Boronic species as promising inhibitors of the Staphylococcus aureus NorA efflux pump: study of 6-substituted pyridine-3-boronic acid derivatives” (Eur J Med Chem, 2015)
